Published values of several laboratories.
Compare with care: the assays were run in different laboratories.
Target: Serine/threonine-protein kinase tousled-like 2 (TLK2, Homo sapiens, UniProt Q86UE8)

Compound	effect on	technique	tested at	remaining binding [%]
COc1ncc2cc3ccccc3nc2c1C#N	cell-free assay	competition with immobilised ligand	5 µM	100
COc1cnc(Nc2cccc(S(N)(=O)=O)c2)nc1N1CCN(c2ccccc2)C(=O)C1	binding	competition with immobilised ligand	1 µM	100
C[C@H]1CCN(c2nccc(-c3cnn4ncccc34)n2)C1	binding		1 µM	100
O=C(NCC1CCOCC1)c1n[nH]cc1NC(=O)c1c(F)cccc1F	binding	competition with immobilised ligand	1 µM	100
O=C(NCc1ncc(C(F)(F)F)cc1Cl)c1ccc2c(c1)C1(CCS(=O)(=O)CC1)[C@@H](C1CC1)N2S(=O)(=O)c1ccc(F)cc1	cell-free assay	competition with immobilised ligand	1 µM	100
CNC(=O)[C@@H]1CC[C@@H](n2c(-c3ccc4cnccc4c3)nc3ccc(C(=O)NCc4cccc(C(N)=O)c4)cc32)C1	binding	competition with immobilised ligand	1 µM	100
CO[C@@H](C)c1c(Nc2ccc([C@H](N(C)C(=O)C3CCS(=O)(=O)CC3)C(F)(F)F)cc2)cnc2cc(Cl)nn12	cell-free assay	competition with immobilised ligand	1 µM	92
c1cncc(-c2cccc(Nc3nccc(NC4CCCCC4)n3)c2)c1	binding	competition with immobilised ligand	10 µM	100
O=C(N1CCS(=O)(=O)CC1)N1C[C@H](c2ccc(OC(F)(F)F)cc2)C[C@H](c2nc(C3CC3)no2)C1	cell-free assay	competition with immobilised ligand	1 µM	100
CN(CCCC(F)(F)F)c1nccc(-c2cnn3ncccc23)n1	binding		1 µM	100
CCS(=O)(=O)c1cc2cc(C[C@](O)(CC(C)(C)c3ccc(F)cc3C(N)=O)C(F)(F)F)[nH]c2cn1	cell-free assay	competition with immobilised ligand	1 µM	100
FC(F)(F)Oc1cccc(-c2cnc3ccc(-c4ccncc4)nn23)c1	binding	competition with immobilised ligand	5 µM	93
c1cnn2ncc(-c3ccnc(N4CCC45COC5)n3)c2c1	binding		1 µM	100
O=C(NCCCN1CCOCC1)c1ccc(Nc2ncc(Cl)c(-c3ccc(Cl)s3)n2)cc1	binding	competition with immobilised ligand	1 µM	77
COc1ccnn2ncc(-c3ccnc(N(C)C)n3)c12	binding		1 µM	100
NS(=O)(=O)c1cc(NC(=O)C2(c3ccccc3Cl)CC2)ccc1Oc1cccc(Cl)c1	cell-free assay	competition with immobilised ligand	1 µM	100
Cc1cnn2ncc(-c3ccnc(N(C)C)n3)c2c1	binding		1 µM	100
O=C(c1ccc(Nc2nccc(-c3cc4ccccc4s3)n2)cc1)N1CCC(N2CCCC2)CC1	binding	competition with immobilised ligand	1 µM	15
N[C@@H]1CCN(c2nccc(-c3cnn4ncccc34)n2)C1	binding		1 µM	100
Cc1nc(C2CCN(C(=O)c3ccc(OC(F)(F)F)cc3N)CC2)c2ncc(N3CCN(C)CC3)cc2n1	cell-free assay	competition with immobilised ligand	1 µM	100
Cc1cnc(Nc2ccc(C(=O)N3CCC(N4CCCC4)CC3)cc2)nc1-c1cc2ccccc2s1	binding	competition with immobilised ligand	1 µM	15
